Assay results published in ChEMBL document CHEMBL1681688, “Design and evaluation of a 2-(2,3,6-trifluorophenyl)acetamide derivative as an agonist of the GPR119 receptor” (Bioorg Med Chem Lett, 2011).

Legend:
[1] = biological target: T1, Glucose-dependent insulinotropic receptor (Homo sapiens) (UniProt Q8TDV5); assay: Intrinsic activity against human GPR119 receptor expressed in HEK293 cells assessed as beta-lactamase production by cAMP response element assay; type: functional, cell-based
T1 sequence (whole entry): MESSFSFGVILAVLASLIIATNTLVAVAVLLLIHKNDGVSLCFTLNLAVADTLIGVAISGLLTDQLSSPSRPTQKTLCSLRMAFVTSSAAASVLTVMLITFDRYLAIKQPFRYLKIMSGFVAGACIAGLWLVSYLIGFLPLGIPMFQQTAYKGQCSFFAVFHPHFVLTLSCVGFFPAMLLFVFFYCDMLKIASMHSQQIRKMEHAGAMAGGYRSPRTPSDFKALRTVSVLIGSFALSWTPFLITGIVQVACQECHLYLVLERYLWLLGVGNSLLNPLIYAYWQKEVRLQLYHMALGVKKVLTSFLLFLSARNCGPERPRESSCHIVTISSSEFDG
How it was run: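 Human recombinant cell-based cAMP functional assay, read as intrinsic activity. The number of runs varies by compound, with SD reported where n >2.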

[2] = Intrinsic clearance in human liver microsomes; type: ADME, Microsome
[3] = biological target: T2, Glucose-dependent insulinotropic receptor (Homo sapiens, UniProt Q8TDV5); assay: Agonist activity against human GPR119 receptor expressed in HEK293 cells assessed as beta-lactamase production by cAMP response element assay; type: functional, cell-based
T2 sequence (Q8TDV5 whole entry): T1 sequence (whole entry)

[4] = Lipophilicity, log D of the compound; type: physicochemical; conditions: octanol/water

Intrinsic activity [1] [%] | CLint scaled [2] [mL/min/kg] | EC50 [3] [nM] | logD [4] | Structure (SMILES)
47 | 136 | 884 | – | CC(CNC(=O)Cc1ccc(S(C)(=O)=O)cc1)C1CCN(C(=O)OC(C)(C)C)CC1 (stereo not drawn)
88 | 205 | 32 | 4 | CC(C)OC(=O)N1CCC(C(C)CNC(=O)Cc2c(F)ccc(F)c2F)CC1 (stereo not drawn)
104 | > 300 | 78 | – | CC(CNC(=O)Cc1cc(F)ccc1F)C1CCN(C(=O)OC(C)(C)C)CC1 (stereo not drawn)
111 | – | 868 | 3.5 | CC1(OC(=O)N2CCC(CCNC(=O)Cc3c(F)ccc(F)c3F)CC2)CC1
87 | 230 | 13 | – | CC(CNC(=O)Cc1c(F)ccc(F)c1F)C1CCN(C(=O)OC(C)(C)C)CC1 (stereo not drawn)
100 | 63.8 | 1380 | 3.4 | CC1(OC(=O)N2CCC([C@@H](F)CNC(=O)Cc3c(F)ccc(F)c3F)CC2)CC1
68 | – | 409 | 3.4 | CC(C)OC(=O)N1CCC(CCNC(=O)Cc2c(F)ccc(F)c2F)CC1
72 | > 270 | 267 | – | CC(CNC(=O)Cc1ccc(-n2cnnn2)cc1)C1CCN(C(=O)OC(C)(C)C)CC1 (stereo not drawn)
100 | 247 | 5980 | – | CC(CNC(=O)Cc1ccccc1)C1CCN(C(=O)OC(C)(C)C)CC1 (stereo not drawn)
107 | > 300 | 75 | – | CC(CNC(=O)Cc1cccc(F)c1F)C1CCN(C(=O)OC(C)(C)C)CC1 (stereo not drawn)
124 | > 300 | 44 | 3.9 | C[C@H](CNC(=O)Cc1c(F)ccc(F)c1F)C1CCN(C(=O)OC2(C)CC2)CC1
101 | – | 120 | 3.9 | CC(CNC(=O)Cc1c(F)cccc1F)C1CCN(C(=O)OC(C)(C)C)CC1 (stereo not drawn)
97 | > 300 | 808 | – | CC(CNC(=O)Cc1ccccc1F)C1CCN(C(=O)OC(C)(C)C)CC1 (stereo not drawn)
102 | > 300 | 340 | – | CC(CNC(=O)Cc1cccc(F)c1)C1CCN(C(=O)OC(C)(C)C)CC1 (stereo not drawn)
97 | 187 | 236 | 3.9 | C[C@@H](CNC(=O)Cc1c(F)ccc(F)c1F)C1CCN(C(=O)OC2(C)CC2)CC1
107 | 42.4 | 80 | 3.4 | CC1(OC(=O)N2CCC([C@H](F)CNC(=O)Cc3c(F)ccc(F)c3F)CC2)CC1
